Experimental data taken from ChEMBL document CHEMBL1123534, “Synthesis and renal vasodilator activity of 2-chlorodopamine and N-substituted derivatives” (1986).

Experiments:
Canis familiaris [1] = assay: Compound was tested for the renal vasodilatory activity in anesthetized dog.; format: functional, Canis lupus familiaris; parameters: unit not given here
Summary of the method: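 Dogs anesthetized and α-blocked with phenoxybenzamine, with saline infused iv during blockade. Four ascending bolus doses (3-10000 nmol) given into the renal artery in 0.2 mL isotonic saline, one test compound per dog. Maximal rise in renal blood flow was taken as % of each dog's response to 100 nmol dopamine. ED30 is the dose raising flow by 30%.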

Canis familiaris [2] = assay: Effect of compound on the renal blood flow (RBF) in alpha-blocked anesthetized dogs at a dose of 100 nmol after SCH 23390.; format: functional, Canis lupus familiaris, Kidney
Summary of the method: (§1)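 Phenoxybenzamine α-blocked anesthetized dogs, N=4-5/group (dopamine N=18). Doses given as renal-artery boluses; Δ renal blood flow in mL/min, mean ± SEM. SCH 23390 infused at 0.5 µg/kg/min iv, with doses repeated 5 min after infusion onset. After ≥1.5 h recovery, propranolol was given at 0.5 mg/kg ia over 15 min. The combined condition repeated SCH 23390 infusion with propranolol present.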

Canis familiaris [3] = assay: Effect of compound on the renal blood flow (RBF) in alpha-blocked anesthetized dogs at a dose of 100 nmol after propranolol; format: functional, Canis lupus familiaris, Kidney; summary of the method: as §1
Canis familiaris [4] = assay: Effect of compound on the renal blood flow (RBF) in alpha-blocked anesthetized dogs at a dose of 1000 nmol after propranolol; format: functional, Canis lupus familiaris, Kidney; summary of the method: as §1
Canis familiaris [5] = assay: Effect of compound on the renal blood flow (RBF) in alpha-blocked anesthetized dogs at a dose of 1000 nmol after SCH 23390.; format: functional, Canis lupus familiaris, Kidney; summary of the method: as §1
Canis familiaris [6] = assay: Effect of compound on the renal blood flow (RBF) in alpha-blocked anesthetized dogs at a dose of 1000 nmol after SCH 23390+propranolol; format: functional, Canis lupus familiaris, Kidney; summary of the method: as §1
Canis familiaris [7] = assay: Effect of compound on the renal blood flow (RBF) in alpha-blocked anesthetized dogs at a dose of 300 nmol after SCH 23390+propranolol; format: functional, Canis lupus familiaris, Kidney; summary of the method: as §1
Canis familiaris [8] = assay: Effect of compound on the renal blood flow (RBF) in alpha-blocked anesthetized dogs at a dose of 300 nmol after SCH 23390.; format: functional, Canis lupus familiaris, Kidney; summary of the method: as §1
Canis familiaris [9] = assay: Effect of compound on the renal blood flow (RBF) in alpha-blocked anesthetized dogs at a dose of 300 nmol after propranolol; format: functional, Canis lupus familiaris, Kidney; summary of the method: as §1
Canis familiaris [10] = assay: Effect of compound on the renal blood flow (RBF) in alpha-blocked anesthetized dogs at a dose of 3000 nmol after propranolol; format: functional, Canis lupus familiaris, Kidney; summary of the method: as §1
Canis familiaris [11] = assay: Effect of compound on the renal blood flow (RBF) in alpha-blocked anesthetized dogs at a dose of 3000 nmol after SCH 23390+propranolol; format: functional, Canis lupus familiaris, Kidney; summary of the method: as §1
Canis familiaris [12] = assay: Effect of compound on the renal blood flow (RBF) in alpha-blocked anesthetized dogs at a dose of 10000 nmol after SCH 23390+propranolol; format: functional, Canis lupus familiaris, Kidney; summary of the method: as §1
Canis familiaris [13] = assay: Effect of compound on the renal blood flow (RBF) in alpha-blocked anesthetized dogs at a dose of 10000 nmol after SCH 23390.; format: functional, Canis lupus familiaris, Kidney; summary of the method: as §1
Canis familiaris [14] = assay: Effect of compound on the renal blood flow (RBF) in alpha-blocked anesthetized dogs at a dose of 10000 nmol after propranolol; format: functional, Canis lupus familiaris, Kidney; summary of the method: as §1
Canis familiaris [15] = assay: Effect of compound on the renal blood flow (RBF) in alpha-blocked anesthetized dogs at a dose of 3000 nmol after SCH 23390.; format: functional, Canis lupus familiaris, Kidney; summary of the method: as §1
Canis familiaris [16] = assay: Effect of compound on the renal blood flow (RBF) in alpha-blocked anesthetized dogs at a dose of 100 nmol after SCH 23390+propranolol; format: functional, Canis lupus familiaris, Kidney; summary of the method: as §1

Work on `Cl.NCCc1ccc(O)c(O)c1Cl` yielded an ED30 (Canis familiaris [1]) of 13.5, an RBF (Canis familiaris [2]) of 4 mL/min and an RBF (Canis familiaris [3]) of 43 mL/min.
Work on `CCNCCc1ccc(O)c(O)c1Cl.Cl` yielded an ED30 (Canis familiaris [1]) of 67.4, an RBF (Canis familiaris [4]) of 40 mL/min and an RBF (Canis familiaris [5]) of 32 mL/min. It also gave an RBF (Canis familiaris [6]) of 2 mL/min, an RBF (Canis familiaris [7]) of 2 mL/min and an RBF (Canis familiaris [8]) of 22 mL/min. The RBF (Canis familiaris [9]) was 25 mL/min.
In the case of `CCCNCCc1ccc(O)c(O)c1Cl.Cl`, the ED30 (Canis familiaris [1]) is reported as 2166, the RBF (Canis familiaris [10]) is reported as 11 mL/min and the RBF (Canis familiaris [11]) is reported as 2 mL/min. For the same compound, the RBF (Canis familiaris [12]) was 5 mL/min, the RBF (Canis familiaris [13]) was 17 mL/min and the RBF (Canis familiaris [14]) was 17 mL/min. The RBF (Canis familiaris [15]) was 11 mL/min.
Compound `CNCCc1ccc(O)c(O)c1Cl.Cl` has an ED30 (Canis familiaris [1]) of 11.5, an RBF (Canis familiaris [2]) of 8 mL/min and an RBF (Canis familiaris [3]) of 34 mL/min. For the same compound, the RBF (Canis familiaris [8]) was 15 mL/min and the RBF (Canis familiaris [9]) was 49 mL/min.
Compound `NCCc1ccc(O)c(O)c1` [DOPAMINE] has an RBF (Canis familiaris [16]) of 14 mL/min, an RBF (Canis familiaris [2]) of 15 mL/min and an RBF (Canis familiaris [3]) of 69 mL/min.
